Data from ChEMBL document CHEMBL3758106, “Antitumor Activity of Americanin A Isolated from the Seeds of Phytolacca americana by Regulating the ATM/ATR Signaling Pathway and the Skp2-p27 Axis in Human Colon Cancer Cells” (J Nat Prod, 2015).
Active and inactive are the calls of the source. No cut-off for these calls is given here.

Experiments:
[1] = Downregulation of cdc2 expression in human HCT116 cells at 7.5 to 30 uM after 24 hrs by Western blot analysis; format: functional, cell-based; conditions: HCT-116
Procedure, shortened: (§1)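 HCT116 cells exposed 24 h in complete medium; lysed in RIPA buffer (pH 8.0), protein by BCA, equal loads run on 8–13% SDS-PAGE, PVDF transfer, blocked in 5% BSA/TBST, primary antibodies overnight at 4 °C, HRP secondaries 2 h RT, ECL detection; β-actin as loading control.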

MRC5 = experiment: Cytotoxicity against human MRC5 cells after 24 to 72 hrs by SRB assay; format: cell-based
Procedure, shortened: (§2)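 Cells grown in 96-well plates (RPMI 1640; MRC-5 in MEM, 10% FBS, antibiotics) with compound […]; fixed in 10% TCA 30 min at 4 °C, stained 0.4% SRB in 1% acetic acid 1 h, dye dissolved in 10 mM Tris pH 10.0, A515 read; viability as % of solvent control, IC50 by nonlinear regression; mean of three independent experiments.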

[2] = Antitumor activity against human HCT116 cells xenografted in nude mouse assessed as tumor growth inhibition at 5 mg/kg, ip administered 3 times per week measured on day 41; format: functional; conditions: HCT-116, ip, 984 h, read-out: TGI
Procedure, shortened: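 Nude mice given 2 × 10^6 HCT116 cells subcutaneously in flank; at ~120 mm3 randomised, six per group; ip dosing in 200 μL, test agent 5 or 10 mg/kg three times weekly, irinotecan 10 mg/kg once weekly; tumour volume measured twice weekly to day 41; body weight tracked for toxicity.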

[3] = Antiproliferative activity against p53-expressing human HCT116 cells assessed as cell viability after 72 hrs by SRB assay; format: functional, cell-based; conditions: HCT-116, 72 h
Procedure, shortened: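 p53 wild-type and p53-null HCT116 cells in 96-well plates treated 72 h; SRB assay (TCA fix, SRB stain, Tris pH 10.0 solubilisation, A515); viability vs solvent control, IC50 by nonlinear regression.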

HCT-116 [4] = experiment: Induction of cell cycle arrest in human HCT116 cells assessed as accumulation at S phase at 30 uM after 24 hrs by propidium iodide staining-based flow cytometric analysis in presence of RNase A (reference value: 13.4%); format: functional
HCT-116 [5] = experiment: Induction of apoptosis in human HCT116 cells assessed as cleaved caspase 3 level at 30 uM up to 24 hrs by Western blot analysis; format: functional, cell-based
RKO = experiment: Antiproliferative activity against human RKO cells after 24 to 72 hrs by SRB assay; format: functional, cell-based; procedure, shortened: as §2
HCT-116 [6] = experiment: Induction of apoptosis in human HCT116 cells assessed as early apoptotic cells at 30 uM after 48 hrs by annexin V-FITC/propidium iodide staining-based flow cytometric analysis in presence of NAC (reference value: 1.1%); format: functional
HCT-116 [7] = experiment: Induction of morphological change in human HCT116 cells assessed as loss of contact with surface of culture dish at 30 uM after 24 to 48 hrs by phase contrast microscopic analysis; format: functional, cell-based
Procedure, shortened: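 HCT116 cells incubated with compound for 24 h, then viewed and photographed under phase-contrast microscopy; also examined at 48 h.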

HCT-116 [8] = experiment: Induction of cell cycle arrest in human HCT116 cells assessed as accumulation at S phase at 15 uM after 24 hrs by propidium iodide staining-based flow cytometric analysis in presence of RNase A (reference value: 13.4%); format: functional
CAKI-1 = experiment: Antiproliferative activity against human CAKI-1 cells after 24 to 72 hrs by SRB assay; format: functional, cell-based; procedure, shortened: as §2
HCT-116 [9] = experiment: Induction of cell cycle arrest in human HCT116 cells assessed as accumulation at G0/G1 phase at 15 uM after 48 hrs by propidium iodide staining-based flow cytometric analysis in presence of RNase A (reference value: 54.3%); format: functional
HCT-116 [10] = experiment: Induction of cell cycle arrest in human HCT116 cells assessed as accumulation at sub-G1 phase after 24 hrs by propidium iodide staining-based flow cytometric analysis in presence of RNase; format: functional
A549 = experiment: Antiproliferative activity against human A549 cells after 24 to 72 hrs by SRB assay; format: functional, cell-based; procedure, shortened: as §2
[11] = molecular target: Serine-protein kinase ATM/ATR (Homo sapiens) (UniProt Q13315+Q13535); experiment: Activation of ATM/ATR in human HCT116 cells assessed as downregulation of cdc25C level after 24 hrs by Western blot analysis; format: cell-based; conditions: HCT-116; procedure, shortened: as §1
[12] = Upregulation of phosphorylated H2A.X expression at Ser139 in human HCT116 cells at 7.5 to 30 uM after 24 hrs by Western blot analysis; format: functional, cell-based; conditions: HCT-116

In the case of `O=C/C=C/c1ccc2c(c1)O[C@@H](CO)[C@H](c1ccc(O)c(O)c1)O2` [AMERICANIN A], the Activity [1] is reported as “Active”, the IC50 (MRC5) is reported as over 100 µM and the inhibition in vivo at 5 mg/kg [2] is reported as 45%. For the same compound, the IC50 [3] was 8.3 µM, the Activity (HCT-116 [4]) was 18.4% and the Activity (HCT-116 [5]) was “Active”. The IC50 (RKO) was 24.4 µM, the Activity (HCT-116 [6]) was 2.7% and the Activity (HCT-116 [7]) was “Active”. The Activity (HCT-116 [8]) was 17.9%, the IC50 (CAKI-1) was 66.4 µM and the Activity (HCT-116 [9]) was 23.4%. The Activity (HCT-116 [10]) was “Dose-dependent effect”, the IC50 (A549) was 39.1 µM and the Activity [11] was “Dose-dependent effect”. For the same compound, the Activity [12] was “Active”.
